Measured values gathered from unrelated publications.
Each line is one published result; the experiments were not run side by side. pIC50, pKi: −log10 of the molar value.
Target: Sodium-dependent serotonin transporter (SLC6A4, Homo sapiens, UniProt P31645)

CCC(C)C(=O)[C@]12C(=O)[C@](CC=C(C)C)(C[C@H](CC=C(C)C)[C@@]1(C)CCC=C(C)C)C(=O)C(CC=C(C)C)=C2O (stereo partly shown) has a pKi of 4.47 (ligand displacement, radioligand; cell membranes).
The pKi of CCCOC(=O)[C@@]12C[C@@H]1[C@@H](n1cnc3c(NC)nc(C#Cc4ccc(Cl)s4)nc31)[C@H](O)[C@@H]2O is reported as < 5.00 (ligand displacement, radioligand; cell membranes).
The pKi of CCN(CC)c1ccc(C2Nc3ccc(C(=O)c4ccccc4)cc3NC3=C2C(=O)CC(C)(C)C3)cc1 (stereo not shown) is reported as < 5.00 (cell-free assay, radioligand).
CC(C)c1nc2cc(OCCCCN3CCN(c4cccc5c4OCCO5)CC3)ccc2s1 gave a pKi of 6.48 (ligand displacement, radioligand).
CC(=O)N1C[C@H](CCN2CCC(c3c[nH]c4cc(Cl)ccc34)CC2)c2ccccc21 has a pIC50 of 6.44 (ligand displacement, radioligand; cell membranes).
With CNc1nc2cc(OCCCCN3CCC(c4cccc(Cl)c4Cl)CC3)ccc2s1 the pKi was 7.21 (ligand displacement, radioligand).
With CCn1c(-c2nc3cc(C(=O)N4CCC[C@@H](N)C4)cc(OC)c3n2C)cc2cccnc21 the pIC50 was 4.40 (transporter uptake).
CCCCN1CCC(COC(=O)c2ccc(N)c(OCF)c2)CC1 gave a pKi of < 5.00 (cell-free assay, radioligand).
With Cc1ccc2cccc(N3CCN(CCCCOc4ccc5sc(C(C)C)nc5c4)CC3)c2n1 the pKi was 6.32 (ligand displacement, radioligand).
The pIC50 of CCn1c(-c2nc3ccc(C(=O)N4CCCC(N)C4)cc3n2C)cc2ccccc21 (stereo not shown) is reported as 4.70 (transporter uptake).
